Reference: ChEMBL document CHEMBL4765431, “Novel phthalide derivatives: Synthesis and anti-inflammatory activity in vitro and in vivo” (Eur J Med Chem, 2020)
Active and inactive are the calls of the source. No cut-off for these calls is given here.

Assays:
RAW264.7 [1] = experiment: Cytotoxicity against mouse RAW264.7 cells assessed as reduction in cell viability incubated for 24 hrs in presence of LPS by MTT assay; assay type: cell-based; conditions: RAW264.7, 24 h
RAW264.7 [2] = experiment: Antiinflammatory activity in mouse RAW264.7 cells assessed as inhibition of LPS-induced nitric oxide production at 10 uM preincubated for 1 hr followed by LPS stimulation and measured after 24 hrs by Griess reagent-based assay relative to control; assay type: functional; conditions: time 25 hrs
Summary of the method: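 RAW264.7 cells (7 × 10^4/well, used 24 h after seeding) in DMEM with 10% heat-inactivated FBS, 37 °C, 5% CO2. Pretreated 1 h with compound (10 µM screen; 0.625–10 µM dose series), then LPS 0.5 µg/mL for 24 h. Supernatant mixed 1:1 with Griess reagent, 15 min at room temperature, absorbance read at […].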

RAW264.7 [3] = experiment: Antiinflammatory activity in mouse RAW264.7 cells assessed as inhibition of LPS-induced nitric oxide production preincubated for 1 hr followed by LPS stimulation and measured after 24 hrs by Griess reagent-based assay; assay type: functional, cell-based
RAW264.7 [4] = experiment: Cytotoxicity against mouse RAW264.7 cells assessed as reduction in cell viability incubated for 24 hrs in absence of LPS by MTT assay; assay type: cell-based; conditions: RAW264.7, 24 h
RAW264.7 [5] = experiment: Cytotoxicity against mouse RAW264.7 cells assessed as reduction in cell viability at 20 uM incubated for 24 hrs by MTT assay; assay type: cell-based; conditions: raw264.7, 24 h
Summary of the method: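 RAW264.7 cells (1 × 10^4/well, used 24 h after seeding) exposed to 20 µM for 24 h. MTT (5 mg/mL stock) added for 4 h, supernatant removed, crystals dissolved in DMSO with 10–15 min shaking, absorbance at 492 nm.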

Rattus norvegicus [6] = experiment: Antiarthritic activity in Sprague-Dawley rat model of arthritis assessed as decrease in CFA-induced synovial hyperplasia at 60 mg/kg, ig administered daily for 28 days starting from 14 days post-immunization and measured every 3 days by H and E staining based histopathological analysis; assay type: functional, organism-based; conditions: time 28.0 day
Rattus norvegicus [7] = experiment: Antiarthritic activity in Sprague-Dawley rat model of CFA-induced arthritis assessed as intact joint cavity at 60 mg/kg, ig administered daily for 28 days starting from 14 days post-immunization and measured every 3 days by H and E staining based histopathological analysis; assay type: functional, organism-based; conditions: time 28.0 day

Compound	IC50 (RAW264.7 [1]) [µM]	inhibition at 10 µM (RAW264.7 [2]) [%]	IC50 (RAW264.7 [3]) [µM]	IC50 (RAW264.7 [4]) [µM]	Activity (RAW264.7 [5])	Activity (Rattus norvegicus [6])	Activity (Rattus norvegicus [7])
COc1ccc2c(c1)c(CC(=O)O)c(C)n2C(=O)c1ccc(Cl)cc1 [INDOMETHACIN]	> 40	61.6	> 10	> 40			
COc1cc(OC)c2c(c1)C(C(O)c1ccc(O)cc1)OC2=O (stereo unspecified)	> 40	46.1	> 10	> 40	Non-Toxic		
COc1cc(OC)c2c(c1)/C(=C/c1ccc(OCc3ccccc3)cc1)OC2=O	> 40	44.3	> 10	> 40	Non-Toxic		
COCCOc1ccc(C(O)C2OC(=O)c3c(OC)cc(OC)cc32)cc1 (stereo unspecified)	> 40	41.4	> 10	> 40	Non-Toxic		
COc1cc(OC)c2c(c1)C(C(O)c1ccc(OCc3ccc(Br)cc3)cc1)OC2=O (stereo unspecified)	> 40	68.1	6.53	> 40	Non-Toxic		
O=C1OC(Cc2nc(-c3ccccc3)no2)c2ccccc21 (stereo unspecified)	> 40	13	> 10	> 40	Non-Toxic		
COc1cc(OC)c2c(c1)C(C(O)c1ccc(OCc3ccc(C)cc3)cc1)OC2=O (stereo unspecified)	> 40	82.1	3.12	> 40	Non-Toxic		
CCCOc1ccc(C(O)C2OC(=O)c3c(OC)cc(OC)cc32)cc1 (stereo unspecified)	> 40	53.2	9.26	> 40	Non-Toxic		
COCCCOc1ccc(C(O)C2OC(=O)c3c(OC)cc(OC)cc32)cc1 (stereo unspecified)	> 40	89.5	1.26	> 40	Non-Toxic		
CCCCOc1ccc(C(O)C2OC(=O)c3c(OC)cc(OC)cc32)cc1 (stereo unspecified)	> 40	83.7	1.8	> 40	Non-Toxic		
CCOc1ccc(C(O)C2OC(=O)c3c(OC)cc(OC)cc32)cc1 (stereo unspecified)	> 40	43.2	> 10	> 40	Non-Toxic		
Cc1noc(CC2OC(=O)c3ccccc32)n1 (stereo unspecified)	> 40	24.3	> 10	> 40	Non-Toxic		
COc1cc(OC)c2c(c1)C(C(O)c1ccc(OCc3ccc(OC(F)F)cc3)cc1)OC2=O (stereo unspecified)	> 40	67.6	5.03	> 40	Non-Toxic		
COC1=C[C@@H]2[C@@H]3Cc4ccc(OC)c(O)c4[C@]2(CCN3C)CC1=O						Active	Active
O=C1OC(Cc2nc(-c3ccc(-c4ccccc4)cc3)no2)c2ccccc21 (stereo unspecified)	> 40	25.2	> 10	> 40	Non-Toxic		
COc1cc(OC)c2c(c1)C(C(O)c1ccc(OCc3ccccc3)cc1)OC2=O (stereo unspecified)	> 40	41.2	> 10	> 40	Non-Toxic		

Compound	IC50 (RAW264.7 [1]) [µM]	inhibition at 10 µM (RAW264.7 [2]) [%]	IC50 (RAW264.7 [3]) [µM]	IC50 (RAW264.7 [4]) [µM]	Activity (RAW264.7 [5])	Activity (Rattus norvegicus [6])	Activity (Rattus norvegicus [7])
COc1cc(OC)c2c(c1)C(C(O)c1ccc(OCc3ccc(Cl)cc3)cc1)OC2=O (stereo unspecified)	> 40	75.1	4.32	> 40	Non-Toxic		
COc1ccc(/C=C2\OC(=O)c3c(OC)cc(OC)cc32)cc1	> 40	36.3	> 10	> 40	Non-Toxic		
COc1cc(OC)c2c(c1)C(C(O)c1ccc(OCc3ccc(OC(F)(F)F)cc3)cc1)OC2=O (stereo unspecified)	> 40	62.8	8.14	> 40	Non-Toxic		
COc1cc(OC)c2c(c1)C(C(O)c1ccc(OCC(C)C)cc1)OC2=O (stereo unspecified)	> 40	48.6	> 10	> 40	Non-Toxic		
COc1cc(OC)c2c(c1)C(C(O)c1ccc(OCc3ccc(C#N)cc3)cc1)OC2=O (stereo unspecified)	> 40	60.8	7.36	> 40	Non-Toxic		
CCCCCCOc1ccc(C(O)C2OC(=O)c3c(OC)cc(OC)cc32)cc1 (stereo unspecified)	> 40	62.2	5.36	> 40	Non-Toxic		
COCCCCOc1ccc(C(O)C2OC(=O)c3c(OC)cc(OC)cc32)cc1 (stereo unspecified)	> 40	50.3	8.21	> 40	Non-Toxic		
O=C1OC(Cc2nc(-c3ccc(Oc4ccccc4)cc3)no2)c2ccccc21 (stereo unspecified)	> 40	10	> 10	> 40	Non-Toxic		
COc1cc(OC)c2c(c1)/C(=C/c1ccc(OCc3ccc(F)cc3)cc1)OC2=O	> 40	48.2	> 10	> 40	Non-Toxic		
O=C1OC(Cc2nc(Cc3ccccc3)no2)c2ccccc21 (stereo unspecified)	> 40	25.1	> 10	> 40	Non-Toxic		
COc1cc(OC)c2c(c1)C(C(O)c1ccc(OCCOc3ccccc3)cc1)OC2=O (stereo unspecified)	> 40	41.2	> 10	> 40	Non-Toxic		
C=CCCOc1ccc(C(O)C2OC(=O)c3c(OC)cc(OC)cc32)cc1 (stereo unspecified)	> 40	87.2	1.33	> 40	Non-Toxic		
COc1ccc(C(O)C2OC(=O)c3c(OC)cc(OC)cc32)cc1 (stereo unspecified)	> 40	38.7	> 10	> 40	Non-Toxic		
CCOCCOc1ccc(C(O)C2OC(=O)c3c(OC)cc(OC)cc32)cc1 (stereo unspecified)	> 40	42.9	> 10	> 40	Non-Toxic		
COc1cc(OC)c2c(c1)C(C(O)c1ccc(OCC3CCCCC3)cc1)OC2=O (stereo unspecified)	> 40	27.4	> 10	> 40	Non-Toxic		
